Data set [1] deals with SH-SY5Y. In words: Cytoprotective activity against amyloid beta (25 to 35 residues)-induced toxicity in human SH-SY5Y cells assessed as increase in cell viability incubated for 24 hrs by MTT assay. The format is functional, cell-based. The settings on record: dose 10-100 µM. In a few lines: (§1)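 SH-SY5Y cells seeded at 2.0 × 10^4 per well, after 24 h exposed to Aβ25–35 (100.0 μM; DMSO stock 12.5 mM) for 48 h, washed twice with PBS, then given test peptides for a further 24 h. MTT read-out as in cytotoxicity assay. Viability relative to untreated control cells. Mean ± SD of six measurements from three independent experiments.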

Data set [2] deals with Amyloid-beta precursor protein (Homo sapiens) (UniProt P05067). In words: Inhibition of amyloid beta (1 to 42) (unknown origin) aggregation assessed as reduction in amyloid beta fibril formation at 200 uM incubated for 12 hrs by ThT-based fluorescence analysis. Summed up: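 Aβ1–42 (20 μM) incubated alone or with peptide (200 μM, tenfold molar excess) plus ThT (10 μM) in 20 mM Tris-HCl pH 7.4 at 20 °C. Real-time fluorescence (excitation 450 nm, emission 482 nm) recorded every 30 min for ~12 h. Intensity plotted against time. Three independent experiments.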
Amyloid-beta precursor protein (Homo sapiens), sequence (P05067 whole entry): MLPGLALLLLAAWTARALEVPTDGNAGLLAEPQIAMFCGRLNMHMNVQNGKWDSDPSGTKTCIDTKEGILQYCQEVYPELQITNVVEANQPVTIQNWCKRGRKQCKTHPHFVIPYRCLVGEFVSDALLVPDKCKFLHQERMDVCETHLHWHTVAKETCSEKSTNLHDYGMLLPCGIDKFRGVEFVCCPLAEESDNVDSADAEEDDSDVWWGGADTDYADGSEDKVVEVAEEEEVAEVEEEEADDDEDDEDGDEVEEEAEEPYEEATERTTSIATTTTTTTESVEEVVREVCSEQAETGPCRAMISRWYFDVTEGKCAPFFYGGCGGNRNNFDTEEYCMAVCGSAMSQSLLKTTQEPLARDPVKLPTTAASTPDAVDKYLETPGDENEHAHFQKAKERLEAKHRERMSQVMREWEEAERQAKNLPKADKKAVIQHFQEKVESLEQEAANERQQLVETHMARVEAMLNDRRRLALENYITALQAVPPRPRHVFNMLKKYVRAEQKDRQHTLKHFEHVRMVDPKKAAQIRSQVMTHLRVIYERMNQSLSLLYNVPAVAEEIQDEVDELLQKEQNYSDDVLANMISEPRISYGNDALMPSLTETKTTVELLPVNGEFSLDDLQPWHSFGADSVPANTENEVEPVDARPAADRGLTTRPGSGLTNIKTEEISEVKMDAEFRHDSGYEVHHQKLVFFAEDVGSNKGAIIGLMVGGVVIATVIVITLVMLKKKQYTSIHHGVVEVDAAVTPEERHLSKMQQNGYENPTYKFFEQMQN

Data set [3] in a line: Drug uptake in human SH-SY5Y cells at 100 uM by UHPLC-HR MS analysis. In kind it is ADME, cell-based. Summed up: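 SH-SY5Y cells seeded at 2.0 × 10^6 per 100 mm dish, treated after 24 h with peptides (100 μM) in FBS-free medium. Cell pellets quenched and extracted, sonicated 5 min, centrifuged 3500 rpm at 0 °C for 10 min. Supernatant lyophilized, reconstituted in acetonitrile and analysed by UHPLC-HR TOF-MS/MS, with extracted ion chromatograms of protonated molecular ions.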

Data set [4] has as its system SH-SY5Y. As to the kind of experiment: Cytoprotective activity against amyloid beta (25 to 35 residues)-induced toxicity in human SH-SY5Y cells assessed as increase in cell viability at 100 uM incubated for 24 hrs by MTT assay relative to control. In kind it is functional. In a few lines: as §1
(Formazan colour is commonly taken as a measure of viable cells.)

The test system of data set [5] is SH-SY5Y. In words: Cytotoxicity against human SH-SY5Y cells assessed as reduction in cell viability at 10 to 100 uM after 48 hrs by MTT assay. Particulars: dose 10-100 µM. In kind it is toxicity, cell-based. Summed up: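 Human SH-SY5Y neuroblastoma cells in DMEM with 10% FBS, penicillin/streptomycin, 37 °C, 5% CO2. Seeded at 1.5 × 10^4 per well, treated after 24 h, exposed 48 h. MTT 0.50 mg mL⁻¹ for 4 h at 37 °C, formazan dissolved in DMSO, absorbance 570 nm. Viability expressed as % mitochondrial redox activity of untreated control.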

For data set [6], the system named is SH-SY5Y. As to the kind of experiment: Cytoprotective activity against amyloid beta (25 to 35 residues)-induced toxicity in human SH-SY5Y cells assessed as increase in cell viability at 10 uM incubated for 24 hrs by MTT assay relative to control. The format is functional. In a few lines: as §1

Activity calls are given as the source filed them. No cut-off for these calls is given here. Square brackets hold non-standard residues; d marks the D form. Peptide text beside a SMILES is read from it. Sar = CNCC(=O)O

For the molecule `CC(=O)N[C@@H](CCCCN)C(=O)N(C)CC(=O)N[C@H](C(=O)N[C@@H](Cc1ccccc1)C(=O)N[C@@H](Cc1ccccc1)C(=O)N(C)CC(=O)N[C@@H](CCC(=O)O)C(N)=O)C(C)C` (Ac-K[Sar]VFF[Sar]E-NH2), the Activity result in the data set with SH-SY5Y [1] was “Dose-Dependent Effect”; in the data set on SH-SY5Y [4], 142.1%; with SH-SY5Y [5] it was “Non-Toxic”. Moreover, the inhibition result in data set [2] was “Active”. Further, in data set [3], the Drug uptake result was “Active”.

Turning to `CC(=O)N[C@@H](Cc1ccccc1)C(=O)N[C@@H](CCCCN)C(=O)N[C@@H](CCC(=O)O)C(=O)N(C)CC(=O)N(C)CC(=O)N[C@H](C(N)=O)C(C)C` (Ac-FKE[Sar][Sar]V-NH2), the inhibition entry in data set [2] was “Active”.

Consider `CC[C@H](C)[C@H](NC(C)=O)C(=O)N[C@H](C(=O)N(C)CC(=O)N[C@@H](CC(C)C)C(=O)N[C@@H](CCSC)C(=O)N[C@H](C(=O)NCC(=O)N(C)CC(=O)N[C@H](C(N)=O)C(C)C)C(C)C)[C@@H](C)CC`, for which, in data set [2], the inhibition result was “Active”.

As for Ac-LPFFD-NH2, the Activity result in the data set with SH-SY5Y [1] was “Dose-Dependent Effect”; with SH-SY5Y [4] it was 110.8%; in the data set with SH-SY5Y [5], “Non-Toxic”. Further, the inhibition entry in data set [2] is “Active”.

`CC(=O)N[C@@H](CCCCN)C(=O)N(C)CC(=O)N[C@H](C(=O)N[C@@H](Cc1ccccc1)C(=O)N(C)CC(=O)N[C@@H](CCC(=O)O)C(N)=O)C(C)C` (Ac-K[Sar]VF[Sar]E-NH2): the Activity result with SH-SY5Y [1] is “Dose-Dependent Effect”; in the data set with SH-SY5Y [6], approximately 30%; with SH-SY5Y [5], “Non-Toxic”. In addition, the inhibition entry in data set [2] is “Active”. In data set [3], the Drug uptake result was “Active”.

The record behind these values is ChEMBL document CHEMBL5584288, “Synthesis, biological evaluation and metadynamics simulations of novel N-methyl β-sheet breaker peptides as inhibitors of Alzheimer's β-amyloid fibrillogenesis” (RSC Med Chem, 2024).
